Our source for the EC50 and CC50 values is PubChem BioAssay AID2830 (NMMLSC, 2010).

The source made the active and inactive calls.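 Rule for the calls: active = toxic dose over resistance-reversal dose ratio above 10, when the toxic dose is under 15 µM; inactive = the rest.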

The test system of this assay is Igrov ABCG2 cells + mitoxantrone, trypan blue viability, 3 d. In words: restoration of mitoxantrone killing in ABCG2 cells, SAR follow-up, orthogonal assay for ABC transporter inhibitor project, Igrov cells, one SAR set (AID 2830). Particulars: for CC50: measured here: toxicity without chemotherapeutic (TD50). The method, boiled down: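 Test system – ABCG2-expressing Igrove cells, drug-resistant · Reagent – mitoxantrone as chemotherapeutic selective agent, fixed concentration · Timing – 3-day compound exposure alongside mitoxantrone · Detection – trypan blue exclusion with light-microscope cell counting · Measure – compound concentration halving cell viability under mitoxantrone (CR50)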

By EC50 is commonly meant the concentration needed to bring the measured effect to its halfway point. Broadly, the CC50 is the concentration at which the toxic effect on the cells reaches its halfway point. As to `COc1ccc(/C=N/NC(=O)c2cccnc2)cc1CN1CCN(c2ccc(F)cc2)CC1`, the EC50 was 8.71 µM (inactive) and the CC50 came to 15.4 µM.
The like results for `COc1ccc(-c2nn(-c3ccccc3)cc2/C=C/C(=O)N2CCN(c3ccccn3)CC2)cc1` were, in that order, 1.22 µM and over 100 µM.
As for `CCCCN(C)C1=CC2=CC(=C(C#N)C#N)CCC2CC1` (stereo not given), the EC50 was 5.77 µM and the CC50 amounted to 67.8 µM.
As to `CNc1nc2cc([N+](=O)[O-])c([N+](=O)[O-])cc2nc1NC`, the EC50 is 5.77 µM (inactive) and the cytotoxic concentration (CC50) was found to be 7.32 µM.
`COC(=O)c1ccc(C(C(=O)NC2CCCCC2)N(Cc2ccccc2)C(=O)Cc2cccs2)cc1` (stereo not given): the EC50 was 8.93 µM and the CC50 is over 100 µM.
With `CCN(CC)P(=O)(Nc1cccc(C(F)(F)F)c1)c1ccc(N(C)C)cc1NC(=O)c1ccco1` (stereo not given), the EC50 was 2.31 µM (inactive) and the CC50 was found to be 19.8 µM.
The corresponding values for `N#Cc1ccc(-c2ccc(OCC(=O)NCCc3ccccc3)cc2)cc1` are 4.73 µM and over 100 µM.
Regarding `O=[N+]([O-])c1ccccc1-c1nc(-c2ccc(Br)o2)no1`, the EC50 was 15.6 µM (inactive) and the CC50 was found to be 23.2 µM.
Take `O=[N+]([O-])c1ccc(Nc2nc(Cl)nc(NCCO)n2)cc1`: the EC50 is 55.5 µM (inactive) and the CC50 was over 100 µM.
Turning to `Cc1cc(C)c(C#N)c(SCc2c(F)cccc2[N+](=O)[O-])n1`, the EC50 is 18.3 µM (inactive) and the CC50 was over 100 µM.
As to `Cc1nc2cc(-c3cccc(F)c3)nn2c(N2CCN(C(=O)c3ccco3)CC2)c1C`, the EC50 is 0.419 µM and the CC50 was over 100 µM.
The like results for `CC1=NN(c2ccc([N+](=O)[O-])cc2)C(=O)/C1=C/N(C)C` were, in that order, 54.4 µM (inactive) and 78.4 µM.
The corresponding values for `CCOC(=O)c1c(NC(=O)CSc2ncccn2)sc2c1CCN(Cc1ccccc1)C2` are 0.117 µM (inactive) and 2.61 µM.
On to `CCCCn1c(O)c(N=Nc2ccccn2)c2ccccc21`, for which the EC50 is 3.73 µM (inactive) and the CC50 stood at 7.62 µM.
Turning to `CCOC(=O)c1cccc(NC(=O)c2cnc3ccccc3n2)c1`, the EC50 was 17.5 µM (inactive) and the CC50 came out at 67.8 µM.
